Assay [1] deals with aspartate receptor QEQQ receptor–kinase signaling complex (Salmonella typhimurium, UniProt P02941, E491Q). The assay is described as follows: in vitro receptor-coupled kinase assay, attractant titration, QEQQ receptor. It is filed as biochemical, S. typhimurium.
The target in assay [2] is aspartate receptor EQQE receptor–kinase signaling complex (Salmonella typhimurium, UniProt P02941, E302Q/Q295E). The assay is described as follows: in vitro receptor-coupled kinase assay, attractant titration, EQQE receptor. It is filed as biochemical, S. typhimurium.
In assay [3] the target is aspartate receptor EEQQ receptor–kinase signaling complex (Salmonella typhimurium, UniProt P02941, E491Q/Q295E). The experiment in a line: in vitro receptor-coupled kinase assay, attractant titration, EEQQ receptor. It counts as biochemical, S. typhimurium.
The target of assay [4] is aspartate receptor EQQQ receptor–kinase signaling complex (Salmonella typhimurium, UniProt P02941, E302Q/E491Q/Q295E). The assay is described as follows: in vitro receptor-coupled kinase assay, attractant titration, EQQQ receptor. It is filed as biochemical, S. typhimurium.
Assay [5] concerns the target aspartate receptor QQEQ receptor–kinase signaling complex (Salmonella typhimurium, UniProt P02941, E302Q/E491Q/Q309E). The experiment in a line: in vitro receptor-coupled kinase assay, attractant titration, QQEQ receptor. It counts as biochemical, S. typhimurium.
Assay [6] concerns the target aspartate receptor QQQE receptor–kinase signaling complex (Salmonella typhimurium, UniProt P02941, E302Q). The assay is described as follows: in vitro receptor-coupled kinase assay, attractant titration, QQQE receptor. It is filed as biochemical, S. typhimurium.
The target in assay [7] is aspartate receptor–kinase signaling complex (Salmonella enterica subsp. enterica serovar Typhimurium, UniProt P02941). It counts as biochemical, S. typhimurium. Particulars: pure off-state, extrapolated from the correlation.
Assay [8] concerns the target aspartate receptor EQEE receptor–kinase signaling complex (Salmonella typhimurium, UniProt P02941, E302Q/Q295E/Q309E). The assay is described as follows: in vitro receptor-coupled kinase assay, attractant titration, EQEE receptor. It counts as biochemical, S. typhimurium.
The target of assay [9] is aspartate receptor EEEQ receptor–kinase signaling complex (Salmonella typhimurium, UniProt P02941, E491Q/Q295E/Q309E). The assay is described as follows: in vitro receptor-coupled kinase assay, attractant titration, EEEQ receptor. It counts as biochemical, S. typhimurium.
The target in assay [10] is aspartate receptor QEEQ receptor–kinase signaling complex (Salmonella typhimurium, UniProt P02941, E491Q/Q309E). The experiment in a line: in vitro receptor-coupled kinase assay, attractant titration, QEEQ receptor. It is filed as biochemical, S. typhimurium.
Assay [11] has as its target aspartate receptor QEEE receptor–kinase signaling complex (Salmonella typhimurium, UniProt P02941, Q309E). The experiment in a line: in vitro receptor-coupled kinase assay, attractant titration, QEEE receptor. It is filed as biochemical, S. typhimurium.
Assay [12] has as its target aspartate receptor QEQE (wild type) receptor–kinase signaling complex (Salmonella typhimurium, UniProt P02941). The experiment in a line: in vitro receptor-coupled kinase assay, attractant titration, QEQE. It is filed as biochemical, S. typhimurium. The method in brief: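 Native E. coli membranes carrying the receptor (about 10% of total protein) were mixed with purified CheA, CheW and excess CheY to reconstitute the signaling complex, with receptor in the low micromolar range. Kinase activity was read as radiolabeled phospho-CheY at 10-s initial-rate points across α-methyl-aspartate concentrations, normalized to the no-attractant maximum, with three measurements per point. K1/2 and Hill coefficient came from a multisite Hill fit using free attractant concentration.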

Assay [13] deals with aspartate receptor EQEQ receptor–kinase signaling complex (Salmonella typhimurium, UniProt P02941, E302Q/E491Q/Q295E/Q309E). The assay is described as follows: in vitro receptor-coupled kinase assay, attractant titration, EQEQ receptor. It is filed as biochemical, S. typhimurium.
The target of assay [14] is aspartate receptor QQQQ receptor–kinase signaling complex (Salmonella typhimurium, UniProt P02941, E302Q/E491Q). The experiment in a line: in vitro receptor-coupled kinase assay, attractant titration, QQQQ receptor. It is filed as biochemical, S. typhimurium.
The target of assay [15] is aspartate receptor QQEE receptor–kinase signaling complex (Salmonella typhimurium, UniProt P02941, E302Q/Q309E). The experiment in a line: in vitro receptor-coupled kinase assay, attractant titration, QQEE receptor. It is filed as biochemical, S. typhimurium.
Assay [16] addresses aspartate receptor EEQE receptor–kinase signaling complex (Salmonella typhimurium, UniProt P02941, Q295E). The assay is described as follows: in vitro receptor-coupled kinase assay, attractant titration, EEQE receptor. It is filed as biochemical, S. typhimurium.
Another assay addresses QQQQ receptor (Salmonella typhimurium, UniProt P02941, E302Q/E491Q). The experiment in a line: L-aspartate binding to QQQQ receptor. The settings on record: given binding constant for QQQQ receptor.

Where two headings read alike, the source gives them in different places.

As for `CC(N)(CC(=O)O)C(=O)O` (racemic) [α-methyl-aspartate, α-methyl-D,L-aspartate], the IC50 in [1] stood at 62 ± 3 µM; in [2], 14 ± 2 µM; in [3], 19 ± 2 µM; in assay [4], 39 ± 4 µM; in [5], 54 ± 6 µM; in assay [6] it was 98 ± 4 µM. Further, the IC50 in assay [8] was 16 ± 4 µM; in [9], 9 ± 3 µM; in assay [10], 19 ± 2 µM; in assay [11], 9 ± 1 µM; in [12] it was 23 ± 4 µM; in assay [13], 14 ± 1 µM. The results for the IC50 in [14], in [15] and in assay [16] were 97 ± 4 µM, 31 ± 2 µM and 23 ± 2 µM, respectively. Besides, the “Measured Hill coefficient” value in [1] (QEQQ receptor, attractant titration, Hill fit) turned out to be 2.2 ± 0.3; in assay [2] (EQQE receptor, attractant titration, Hill fit), 2.1 ± 0.3; in assay [3] (EEQQ receptor, attractant titration, Hill fit) it was 1.9 ± 0.2; in [4] (EQQQ receptor, attractant titration, Hill fit), 2.0 ± 0.3; in [5] (QQEQ receptor, attractant titration, Hill fit), 2.0 ± 0.5; in assay [6] (QQQE receptor, attractant titration, Hill fit) it was 3.3 ± 0.4. For the same compound, the “Measured Hill coefficient” value in assay [8] (EQEE receptor, attractant titration, Hill fit) was 1.6 ± 0.4; in [9] (EEEQ receptor, attractant titration, Hill fit), 1.1 ± 0.4; in [10] (QEEQ receptor, attractant titration, Hill fit), 2.4 ± 0.5; in assay [11] (QEEE receptor, attractant titration, Hill fit), 1.7 ± 0.1; in assay [12] (QEQE (wild type) receptor, attractant titration, Hill fit) it was 1.8 ± 0.1; in [13] (EQEQ receptor, attractant titration, Hill fit) it was 2.9 ± 0.3. Further, the “Measured Hill coefficient” value is listed as 2.2 ± 0.2 in assay [14] (QQQQ receptor, attractant titration, Hill fit); 2.2 ± 0.2 in assay [15] (QQEE receptor, attractant titration, Hill fit); 1.8 ± 0.1 in [16] (EEQE receptor, attractant titration, Hill fit). The “K1/2 of the off-state (inactivated conformation)” value was “micromolar to submicromolar range” in assay [7] and “submicromolar to micromolar range” in [7] (listed as α-methyl aspartate).
With `N[C@@H](CC(=O)O)C(=O)O` [L-aspartate], the “free energy driving force toward the off-state on binding” value at QQQQ receptor is “exceeding 8 kcal mol^−1”.

The term IC50 denotes the concentration that gives 50% inhibition.

(Values after paper PMC2229510 (The Journal of General Physiology, 2001).)
